B2AR ag – activates human beta-2 adrenergic receptor causing internalization. P07550. Am2.2-beta2AR cells, FAP receptor internalization, flow cytometry. response, % (test concentration not listed). 340,000 tested, 0.43% active;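 active = response above a set limit, near 3 SD of response in nonfluorescent compounds, cut at about 42% in these data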
Target sequence (P07550 whole entry, looked up): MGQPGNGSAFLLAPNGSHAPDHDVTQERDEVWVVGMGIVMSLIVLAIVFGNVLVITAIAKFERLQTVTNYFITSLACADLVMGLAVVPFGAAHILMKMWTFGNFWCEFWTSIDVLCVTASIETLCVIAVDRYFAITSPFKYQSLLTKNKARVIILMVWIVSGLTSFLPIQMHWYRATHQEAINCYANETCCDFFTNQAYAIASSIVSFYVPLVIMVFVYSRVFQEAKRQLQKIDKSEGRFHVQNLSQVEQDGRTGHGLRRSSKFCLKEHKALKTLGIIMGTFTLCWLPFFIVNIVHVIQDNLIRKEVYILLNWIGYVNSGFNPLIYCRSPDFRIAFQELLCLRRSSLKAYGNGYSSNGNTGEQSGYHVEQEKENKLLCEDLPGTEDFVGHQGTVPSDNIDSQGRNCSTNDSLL
ABHD5 PLIN5 PPI – inhibitors of human ABHD5-perilipin-5 interaction. Q00G26+Q8WTS1. Split G. princeps luciferase complementation, luminescence, 4 h. inhibition, % at 4 µM. 360,000 tested, 0.78% active. AID 602281;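 active = inhibition above the mean inhibition across every tested compound plus 3 SD, cut at about 22% in these data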;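 also: 0% = DMSO only wells and the 100% control is not disclosed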
UHRF1 binding – blocks human UHRF1 binding to methylated DNA. UHRF1 binding to methylated oligo, TR-FRET. inhibition, % at 4.4 µM. 370,000 tested, 0.75% active. AID 687016; in the data active = inhibition above about 21%;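 also: UHRF1 SRA domain binding a hemimethylated CpG hairpin DNA probe; 0% = median of test compound wells and 100% = reference inhibitor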
MBD2 inh – inhibitors of human MBD2 binding to methylated oligonucleotide. TR-FRET. inhibition, % at 4.4 µM. 370,000 tested, 0.31% active. AID 686964; in the data active = inhibition above about 13%
Rin1-Abl PPI inh – inhibitors of human Rin1-Abl protein interaction; 360,000 tested, 0.4% active; P00519+Q13671; AID 588664; inhibition, % at 7.35 µM; TR-FRET Rin1/Abl binding, biochemical; in the data active = inhibition above about 5%, passing the limit was not always enough
Arr AP2 block – human beta-arrestin and AP2 interaction inhibition; FITC-arrestin peptide / GST-AP2 beads, flow cytometry; AP2 beta2 appendage carries R879A mutation; inhibition, % at 10 µM; 340,000 tested, 0.31% active; AID 504490;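 active = inhibition above a set limit, near 3 SD of compounds lacking own fluorescence, cut at about 54% in these data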;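 also: plate controls were DMSO wells for no effect and 5 µM unlabelled arrestin peptide for full effect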
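System: GST-AP2 R879A bound to glutathione beads, E. coli-expressed. Also added: 50 nM FITC-arrestin peptide. Schedule: compound with beads 12 min RT, then probe 1 h RT. Signal: bead flow cytometry, FITC channel. Read-out basis: percent response.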
* marks the source's active call; other numbers are inactive results; . = no result shown. Hits are enriched below; roughly 2.5% of the tested compounds scored in any of these assays.

SMILES	B2AR ag	ABHD5 PLIN5 PPI	UHRF1 binding	MBD2 inh	Rin1-Abl PPI inh	Arr AP2 block
O=C(CC(Nc1ccc(Cl)cc1)C(=O)O)c1ccccc1 (centres undefined)	12.2	22.1*	0.8	-5.3	-0.3	-0.3
COc1cccc(NC(=O)CN(C)C(=O)COc2ccccc2Cc2ccccc2)c1	6.5	-5.4	-0.9	-2.6	-0.5	-4.2
Cc1c(NC(=O)C(C)NCC2CCCO2)c(=O)n(-c2ccccc2)n1C (centres undefined)	1.6	-0.3	37.9*	-2.5	0.1	-13.8
COc1ccc(C(C(=O)N(C)C2CCCC2)N(Cc2ccc(F)cc2)C(=O)c2cc(C)on2)cc1OC (centres undefined)	.	.	-0.5	-5.1	.	.
CC(=O)Oc1ccc(C(=O)Nc2cccc(-c3nnc(-c4ccco4)o3)c2)cc1	4.5	-1.3	3.0	1.8	-1.4	-3.5
CC(C)Oc1ccc(CCC(=O)N/N=C/c2ccncc2)cc1	15.9	-2.6	26.9*	0.2	-1.4	1.3
CN1CCN(CCCNC(=O)c2ccc(/C=C3\Sc4ccccc4N(Cc4ccc(F)cc4)C3=O)cc2)CC1	98.8*	13.0	-1.8	-2.8	-1.5	31.8
Cc1ccc(OCC(=O)NNC(=O)C2CCN(c3nccc(C)n3)CC2)cc1	105.0*	8.8	-2.7	-1.9	2.4	14.5
FC(F)(F)c1ccc(CSc2nccn2-c2ccccc2)cc1	-3.0	-0.7	79.6*	-4.7	-0.2	30.7
Cc1cccc(/C=N/NC(=O)c2cc(-c3cccnc3)nc3c2c(C)nn3-c2ccccc2)c1	103.4*	3.4	-0.5	-0.9	3.1	1.4
Fc1ccc(Nc2nc(-c3ccncc3)cs2)cc1	26.9	0.9	28.1*	4.8	0.4	-0.1
CCC(C)(C)n1nnnc1C(c1cccs1)N1CCc2ccccc21 (centres undefined)	0.7	-4.6	-2.8	0.5	2.0	1.7
O=C(/C=C/c1cc[n+](CC(=O)c2ccc3cccc4c3c2CC4)cc1)c1ccc2cccc3c2c1CC3	73.8*	23.0*	.	.	-2.6	6.7
CCN(CC)C(=O)CC[C@@H]1CC[C@]2(CCCN(Cc3nccs3)C2)O1	.	.	-0.8	-3.5	.	.
O=C(Nc1ccncc1)c1ccc2c(c1)C(=O)N(C1CCCCC1)C2=O	5.6	-4.6	25.9*	0.7	-3.3	0.3
O=C(Nc1nc2ncccn2c1-c1ccc(F)cc1)C1CC1	.	.	0.5	-2.8	.	.
Cc1nn(-c2ccccc2)c(Cl)c1/C=N/NC(=O)c1cccnc1	50.0*	0.0	0.3	-1.4	-3.9	2.2
CC(=O)Nc1ccc(S(=O)(=O)/N=C2/NC(=O)/C(=C\c3ccco3)S2)cc1	-7.1	5.5	30.7*	3.9	9.2	41.2
COc1ccc(C(=O)/C=C/C(=O)N(Cc2ccccc2OC)C(C(=O)NC2CCCCC2)c2ccncc2)c(O)c1 (centres undefined)	0.7	1.4	5.8	2.0	0.4	2.5
CC(C)C[C@H]1COc2cc(N3CCCC3)ccc2S(=O)(=O)N1C	.	.	1.7	1.7	.	.
CCCCNC(=O)OCCCN1CCC2(CCC(c3ccccc3)CC2)C1 (centres undefined)	.	.	5.1	-3.4	.	.
COC(=O)[C@H]1C[C@@]2(c3ccccc3)c3ccccc3N(S(=O)(=O)c3ccccc3)[C@H]2N1	.	.	6.0	-1.2	.	.
Cc1ccc(-c2c3c(nc4sc(C(N)=O)c(N)c24)CCCC3)o1	-6.3	7.2	-3.5	-5.4	3.0	17.3
CN(C)CCCNC(=S)NCC(c1ccc(Cl)cc1Cl)c1c[nH]c2ccccc12 (centres undefined)	46.6*	14.8	1.6	6.6	0.1	15.4
CCn1c(SCC(=O)N(C)CCC#N)nc2cc(S(=O)(=O)N3CCOCC3)ccc21	-9.5	22.7*	-0.7	-6.0	-1.7	17.0
SMILES	B2AR ag	ABHD5 PLIN5 PPI	UHRF1 binding	MBD2 inh	Rin1-Abl PPI inh	Arr AP2 block
N#Cc1ccc(/C=C2\CC3(OC(=O)c4ccc(F)cc4)CCCN2C3)cc1 (centres undefined)	.	.	-1.8	-1.9	.	.
Cc1ncc(CO)c(/C=N/NC(=O)c2cc(Br)ccc2O)c1O	4.3	4.1	24.3*	0.3	0.2	-1.1
CCOC(=O)[C@@]12CN(C(=O)OC(C)(C)C)CC=C1N(Cc1ccc(OC)cc1)C(=O)[C@H]2CC(=O)N1CCCCC1	.	.	-0.9	-1.6	.	.
Cc1[nH]c(=O)[nH]c(=O)c1S(=O)(=O)NCCc1ccc(S(N)(=O)=O)cc1	-0.6	6.3	21.3*	5.4	-1.6	13.5
Cc1cc(C)n2nc(C(=O)Nc3ccn(Cc4ccccc4C)n3)cc2n1	9.9	-5.7	22.9*	-2.5	-1.4	22.3
COc1ccc(CN(C)CC(=O)Nc2ccccc2C(F)(F)F)cc1	-3.4	-1.9	1.2	-6.6	-1.6	7.3
COc1ccc2ccc(O)c(CN(C)CC(=O)Nc3ccccc3C(F)(F)F)c2c1	8.5	22.4*	-0.7	-4.9	4.2	8.9
Cc1ccccc1CC(=O)NCC1CCCCC1	-9.6	2.9	39.9*	1.7	-1.2	-1.1
C[C@@H]1COc2cc(Br)ccc2S(=O)(=O)N1Cc1cn(CCC2OCCCO2)nn1	.	.	0.3	6.4	.	.
CC(C)CCNC(=O)[C@H]1COC(O)([C@H](Cc2ccccc2)NC(=O)[C@@H](NC(=O)OCc2ccccc2)C(C)C)CN1C (some centres undefined)	.	.	0.1	-0.1	.	.
CN1C(=O)C2(NC(=O)c3ccccc3N2C)c2ccccc21 (centres undefined)	-2.6	-1.6	1.3	-3.9	-1.6	-5.3
CC1CCCC(C)N1/N=C/c1ccc(N(C)C)cc1 (centres undefined)	-1.7	2.4	23.9*	3.4	-3.1	11.2
CC(C)C[C@H]1COc2cccc(F)c2S(=O)(=O)N1Cc1cn(Cc2ccc(Cl)cc2)nn1	.	.	-1.6	-1.2	.	.
COC(=O)[C@]12C[C@H](CC(=O)N3CCSCC3)C(=O)N(Cc3ccco3)C1=C[C@H](C(C)(C)C)O[C@@H]2C	.	.	1.9	1.7	.	.
Cc1ccc(S(=O)(=O)NCCNC(=O)C2CCCNC2=O)cc1 (centres undefined)	-7.6	0.7	20.9*	2.1	-1.6	-4.8
CC(=O)Nc1ccc2c(c1)C(=O)N(C)[C@H]1CC[C@H](CC(=O)NCc3ccc(F)cc3)O[C@@H]1CO2	.	.	3.8	5.7	.	.
Cc1nnn(C23CC4CC(CC(CC(=O)Nc5ccc(C)c(Cl)c5)(C4)C2)C3)n1	5.7	0.1	27.0*	2.3	0.4	1.6
Clc1ccc([C@H]2OC[C@@]3(CNC4CCCCC4)CS[C@H](c4ccc(Cl)cc4)N23)cc1	.	.	-0.9	0.9	.	.
CCOC(=O)C1=C(COC(=O)[C@@H](NC(=O)c2cccc(C)c2)C(C)C)NC(=O)NC1C (some centres undefined)	-2.4	4.2	21.5*	3.2	0.4	-11.5
COc1cc(NC(=O)C2CCCN(S(=O)(=O)c3ccccc3)C2)cc(OC)c1 (centres undefined)	.	.	1.2	-4.4	.	.
CCOC(=O)N1CCC(N2C(=O)c3ccccc3C2Nc2ccc(S(=O)(=O)N3CCOCC3)cc2)CC1 (centres undefined)	.	2.7	1.4	4.4	14.5*	-19.3
